One block for each molecule: values may come before it.
Key:
[1] = target: T1, Amyloid-beta precursor protein (Homo sapiens, UniProt P05067); assay: Inhibition constant of compound on ligand binding to aggregates of Amyloid beta was measured by comparing with [125I]TZDM
Summary of the method: (§1)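 Aβ(1-40) or Aβ(1-42) peptide pre-aggregated at 0.5 or 0.25 mg/mL respectively in pH 7.4 buffer (10 mM sodium phosphate, 1 mM EDTA), 37 °C for 36-42 h with shaking. Fibrils (10-50 nM final) incubated with ¹²⁵I radioligand in 10% EtOH, 3 h at room temperature. Bound ligand separated by GF/B filtration and γ-counted. Ki from nonlinear regression. Three independent experiments, each in duplicate, mean ± SEM.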

[2] = target: T1, Amyloid-beta precursor protein; assay: Inhibition constant of compound on ligand binding to aggregates of Amyloid beta was measured by comparing with [125I]IMSB; summary of the method: as §1
[3] = target: T1, Amyloid-beta precursor protein; assay: Inhibition constant for amyloid beta compared to [125I]TZDM
Summary of the method: (§2)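 Aβ(1-40) or Aβ(1-42) aggregated at 0.5 or 0.25 mg/mL respectively in pH 7.4 buffer (10 mM sodium phosphate, 1 mM EDTA), 37 °C, 36-42 h with shaking. Competition against ¹²⁵I radioligand with fibrils 10-50 nM (final), 10% EtOH, 1 mL. Incubation 3 h room temperature. Bound ligand collected by GF/B filtration, γ-counted. Ki by nonlinear regression. Mean ± SEM, three experiments in duplicate.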

[4] = target: T1, Amyloid-beta precursor protein; assay: Inhibition constant for aggregates of amyloid beta compared to [125I]IMSB; summary of the method: as §2
Mus musculus [5] = assay: Biodistribution was measured in mice heart 60 minutes after intravenous injection of [125I]-labeled styrylbenzene.; format: ADME, organism-based; conditions: in vivo, 1 h
Summary of the method: (§3)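 ICR mice (2-3 months old, 20-30 g) under ether anesthesia received 5-10 µCi ¹²⁵I tracer in 0.15 mL saline by tail-vein injection. Animals were killed by cardiac excision at set times post-injection. Organs were removed, weighed and γ-counted. Values are % dose per organ against diluted injectate aliquots, taking blood and muscle as 7% and 40% of body weight. Mean of 3-4 mice ± SD.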

Mus musculus [6] = assay: Biodistribution was measured in mice kidney 30 minutes after intravenous injection of [125I]-labeled styrylbenzene.; format: ADME, organism-based; conditions: in vivo, 0.5 h; summary of the method: as §3
Mus musculus [7] = assay: Biodistribution was measured in mice kidney 5 minutes after intravenous injection of [125I]-labeled styrylbenzene.; format: ADME, organism-based; conditions: in vivo; summary of the method: as §3
Mus musculus [8] = assay: Biodistribution was measured in mice kidney 60 minutes after intravenous injection of [125I]-labeled styrylbenzene.; format: ADME, organism-based; conditions: in vivo, 1 h; summary of the method: as §3
Mus musculus [9] = assay: Biodistribution was measured in mice liver 30 minutes after intravenous injection of [125I]-labeled styrylbenzene.; format: ADME, organism-based; conditions: in vivo, 0.5 h; summary of the method: as §3
Mus musculus [10] = assay: Biodistribution was measured in mice liver 5 minutes after intravenous injection of [125I]-labeled styrylbenzene.; format: ADME, organism-based; conditions: in vivo; summary of the method: as §3
Mus musculus [11] = assay: Biodistribution was measured in mice liver 60 minutes after intravenous injection of [125I]-labeled styrylbenzene.; format: ADME, organism-based; conditions: in vivo, 1 h; summary of the method: as §3
Mus musculus [12] = assay: Biodistribution was measured in mice muscle 30 minutes after intravenous injection of [125I]-labeled styrylbenzene.; format: ADME, organism-based, Muscle tissue; conditions: in vivo, 0.5 h; summary of the method: as §3
Mus musculus [13] = assay: Biodistribution was measured in mice muscle 5 minutes after intravenous injection of [125I]-labeled styrylbenzene.; format: ADME, organism-based, Muscle tissue; conditions: in vivo; summary of the method: as §3
Mus musculus [14] = assay: Biodistribution was measured in mice muscle 60 minutes after intravenous injection of [125I]-labeled styrylbenzene.; format: ADME, organism-based, Muscle tissue; conditions: in vivo, 1 h; summary of the method: as §3
Mus musculus [15] = assay: Biodistribution was measured in mice skin 30 minutes after intravenous injection of [125I]-labeled styrylbenzene.; format: ADME, organism-based, Zone of skin; conditions: in vivo, 0.5 h; summary of the method: as §3
Mus musculus [16] = assay: Biodistribution was measured in mice skin 5 minutes after intravenous injection of [125I]-labeled styrylbenzene.; format: ADME, organism-based, Zone of skin; conditions: in vivo; summary of the method: as §3
Mus musculus [17] = assay: Biodistribution was measured in mice skin 60 minutes after intravenous injection of [125I]-labeled styrylbenzene.; format: ADME, organism-based, Zone of skin; conditions: in vivo, 1 h; summary of the method: as §3
Mus musculus [18] = assay: Biodistribution was measured in mice spleen 30 minutes after intravenous injection of [125I]-labeled styrylbenzene.; format: ADME, organism-based; conditions: in vivo, 0.5 h
Summary of the method: (§4)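 ICR mice (2-3 months old, 20-30 g) under ether anesthesia; 0.15 mL saline containing 5-10 µCi ¹²⁵I tracer injected into tail vein. Sacrifice by cardiac excision at set times; organs removed, weighed, γ-counted. Expressed as % dose per organ versus diluted aliquots of injectate. Mean of three or four mice ± SD.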

Mus musculus [19] = assay: Biodistribution was measured in mice spleen 5 minutes after intravenous injection of [125I]-labeled styrylbenzene.; format: ADME, organism-based; conditions: in vivo; summary of the method: as §4
Mus musculus [20] = assay: Biodistribution was measured in mice spleen 60 minutes after intravenous injection of [125I]-labeled styrylbenzene.; format: ADME, organism-based; conditions: in vivo, 1 h; summary of the method: as §4
Mus musculus [21] = assay: Biodistribution was measured in mice blood 30 minutes after intravenous injection of [125I]-labeled styrylbenzene.; format: ADME, organism-based; conditions: in vivo, 0.5 h; summary of the method: as §3
Mus musculus [22] = assay: Biodistribution was measured in mice blood 5 minutes after intravenous injection of [125I]-labeled styrylbenzene.; format: ADME, organism-based; conditions: in vivo; summary of the method: as §3
Mus musculus [23] = assay: Biodistribution was measured in mice lung 30 minutes after intravenous injection of [125I]-labeled styrylbenzene.; format: ADME, organism-based; conditions: in vivo, 0.5 h; summary of the method: as §3
Mus musculus [24] = assay: Biodistribution was measured in mice lung 5 minutes after intravenous injection of [125I]-labeled styrylbenzene.; format: ADME, organism-based; conditions: in vivo; summary of the method: as §3
Mus musculus [25] = assay: Biodistribution was measured in mice lung 60 minutes after intravenous injection of [125I]-labeled styrylbenzene.; format: ADME, organism-based; conditions: in vivo, 1 h; summary of the method: as §3
Mus musculus [26] = assay: Biodistribution was measured in mice brain 5 minutes after intravenous injection of [125I]-labeled styrylbenzene; format: ADME, organism-based; conditions: in vivo; summary of the method: as §3
Mus musculus [27] = assay: Biodistribution was measured in mice brain 60 minutes after intravenous injection of [125I]-labeled styrylbenzene; format: ADME, organism-based; conditions: in vivo, 1 h; summary of the method: as §3
Mus musculus [28] = assay: Biodistribution was measured in mice heart 30 minutes after intravenous injection of [125I]-labeled styrylbenzene.; format: ADME, organism-based; conditions: in vivo, 0.5 h; summary of the method: as §3
Mus musculus [29] = assay: Biodistribution was measured in mice heart 5 minutes after intravenous injection of [125I]-labeled styrylbenzene.; format: ADME, organism-based; conditions: in vivo; summary of the method: as §3
Mus musculus [30] = assay: Biodistribution was measured in mice blood 60 minutes after intravenous injection of [125I]-labeled styrylbenzene.; format: ADME, organism-based; conditions: in vivo, 1 h; summary of the method: as §3
Mus musculus [31] = assay: Biodistribution was measured in mice brain 30 minutes after intravenous injection of [125I]-labeled styrylbenzene; format: ADME, organism-based; conditions: in vivo, 0.5 h; summary of the method: as §3

T1 sequence (P05067 whole entry): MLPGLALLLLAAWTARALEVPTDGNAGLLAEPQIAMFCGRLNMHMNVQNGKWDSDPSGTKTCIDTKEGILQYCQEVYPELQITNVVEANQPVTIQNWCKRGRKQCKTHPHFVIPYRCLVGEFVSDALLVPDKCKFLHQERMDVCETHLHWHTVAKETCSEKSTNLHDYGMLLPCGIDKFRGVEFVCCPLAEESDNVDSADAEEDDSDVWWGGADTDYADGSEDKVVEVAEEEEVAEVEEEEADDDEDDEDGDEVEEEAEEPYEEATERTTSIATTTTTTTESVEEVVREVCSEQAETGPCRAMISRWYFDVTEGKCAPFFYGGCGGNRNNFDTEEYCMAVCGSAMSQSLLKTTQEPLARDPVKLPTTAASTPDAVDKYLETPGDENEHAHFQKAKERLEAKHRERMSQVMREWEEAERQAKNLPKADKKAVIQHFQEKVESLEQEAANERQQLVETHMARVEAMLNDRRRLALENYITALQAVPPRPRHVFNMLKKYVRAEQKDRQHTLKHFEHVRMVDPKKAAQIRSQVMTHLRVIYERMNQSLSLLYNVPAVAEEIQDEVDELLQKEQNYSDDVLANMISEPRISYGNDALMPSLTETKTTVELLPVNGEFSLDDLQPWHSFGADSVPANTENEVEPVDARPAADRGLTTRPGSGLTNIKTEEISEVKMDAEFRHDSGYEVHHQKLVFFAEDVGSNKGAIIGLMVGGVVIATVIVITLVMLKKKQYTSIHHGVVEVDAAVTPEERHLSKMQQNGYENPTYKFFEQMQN

Ki [1]: > 2000 nM
Ki [2]: 0.4 nM
Ki [3]: > 1000 nM
Ki [4]: 0.14 nM
Compound: O=C(O)c1cc(/N=N/c2ccc(-c3ccc(/N=N/c4ccc(O)c(C(=O)O)c4)cc3)cc2)ccc1O [CHRYSAMINE G]

Dose/organ (Mus musculus [5]): 0.13%
Dose/organ (Mus musculus [6]): 0.77%
Dose/organ (Mus musculus [7]): 1.67%
Dose/organ (Mus musculus [8]): 0.63%
Dose/organ (Mus musculus [9]): 30.16%
Dose/organ (Mus musculus [10]): 42.68%
Dose/organ (Mus musculus [11]): 19.12%
Dose/organ (Mus musculus [12]): 3.9%
Dose/organ (Mus musculus [13]): 5.68%
Dose/organ (Mus musculus [14]): 2.98%
Dose/organ (Mus musculus [15]): 4.13%
Dose/organ (Mus musculus [16]): 4.02%
Dose/organ (Mus musculus [17]): 3.66%
Dose/organ (Mus musculus [18]): 0.13%
Dose/organ (Mus musculus [19]): 0.25%
Dose/organ (Mus musculus [20]): 0.07%
Dose/organ (Mus musculus [21]): 2.98%
Dose/organ (Mus musculus [22]): 7.57%
Dose/organ (Mus musculus [23]): 0.3%
Dose/organ (Mus musculus [24]): 0.81%
Dose/organ (Mus musculus [25]): 0.25%
Dose/organ (Mus musculus [26]): 0.27%
Dose/organ (Mus musculus [27]): 0.04%
Dose/organ (Mus musculus [28]): 0.17%
Dose/organ (Mus musculus [29]): 0.33%
Dose/organ (Mus musculus [30]): 2.59%
Dose/organ (Mus musculus [31]): 0.06%
Compound: O=C(O)c1cc(/C=C/c2ccc(/C=C/c3ccc(O)c(C(=O)O)c3)c(I)c2)ccc1O
